Hits are enriched below; roughly 5.9% of the tested compounds scored in any of these assays.
T cruzi growth – inhibitors of T. cruzi proliferation | T. cruzi beta-gal in NIH3T3, GalScreen luminescence, 90 h | inhibition, % at 8.34 µM | 77,000 tested, 5.9% active | AID 624255;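 active means mean inhibition above about 93%, with at least 55% of replicates each passing it, limit read from the data, passing the limit was not always enough; inconclusive means only one of those two conditions holds; inactive means neither condition holds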
GASC1 inh – blocks human GASC-1 (KDM4C) demethylase activity; Q9H3R0; GST-KDM4C 2-372, H3K9me3 peptide, LANCE TR-FRET; inhibition, % at 12.5 µM; 96,000 tested, 0.15% active; AID 720574;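 active means mean replicate inhibition above about 25%, with at least 55% of replicates also reaching it, limit read from the data, passing the limit was not always enough; inconclusive means only one of those two conditions met; inactive means neither condition met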
Target sequence (Q9H3R0 2-372 limits assumed): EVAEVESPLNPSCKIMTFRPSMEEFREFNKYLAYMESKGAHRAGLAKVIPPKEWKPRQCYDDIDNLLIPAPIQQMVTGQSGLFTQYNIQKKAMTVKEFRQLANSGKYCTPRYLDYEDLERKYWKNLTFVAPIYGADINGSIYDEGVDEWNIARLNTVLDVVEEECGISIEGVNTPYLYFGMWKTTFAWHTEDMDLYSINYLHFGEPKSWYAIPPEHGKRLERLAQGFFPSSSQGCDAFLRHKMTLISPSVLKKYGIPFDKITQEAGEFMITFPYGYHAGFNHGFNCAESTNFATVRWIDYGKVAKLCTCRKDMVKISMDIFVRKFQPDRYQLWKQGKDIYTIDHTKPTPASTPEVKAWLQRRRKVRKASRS
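material = GST-tagged GASC-1 (JMJD2C) catalytic fragment, aa 2-372 | amount = enzyme final amount 10 nM | medium = HEPES buffer, pH 7.5, plus ascorbate | also added = H3K9me3 peptide substrate, Fe(II), 2-oxoglutarate | dosing = single dose | times = 30 min demethylation and 1 h detection at room temperature | detection = LANCE TR-FRET | read-out basis = Fall in 671/618 emission ratio as inhibition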
IDH1 mut inh – inhibitors of human IDH1 R132H; O75874; IDH1 R132H reductase, diaphorase/resazurin fluorescence, 60 min; inhibition, % at 10 µM; 70,000 tested, 0.18% active; in the data active means inhibition above about 34%; inconclusive means no clear call, values can overlap the other calls; inactive means below about 11%;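 further: 0% = DMSO and 100% = no enzyme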
Pf Dd2 growth – P. falciparum Dd2 growth inhibition; SYBR Green, 72 h; active compounds read low; activity change, % at 10 µM; 94,000 tested, 2.3% active; in the data active means activity change below about -80%; inconclusive means no clear call, values can overlap the other calls
Starred values were filed as active, the others as inactive; u = inconclusive; x = no result given; ! = a repeat was not active.

SMILES	T cruzi growth	GASC1 inh	IDH1 mut inh	Pf Dd2 growth
COc1ccc(S(=O)(=O)N(C)C[C@@H]2OCCCC[C@@H](C)Oc3ccc(NC(=O)Nc4ccc(C(F)(F)F)cc4)cc3C(=O)N([C@@H](C)CO)C[C@H]2C)cc1	90	0	x	-75
CCCNC(=O)N1[C@H](CO)[C@H](c2ccc(-c3ccc(C#N)cc3)cc2)[C@@H]1CNC	x	-1	x	-84*
Cc1noc(C)c1S(=O)(=O)N(C)C[C@H]1OCCCC[C@@H](C)Oc2ccc(NC(=O)Nc3ccc(C(F)(F)F)cc3)cc2C(=O)N([C@@H](C)CO)C[C@H]1C	97*	0	x	-71
Cc1cc(I)ccc1NC(=O)Cn1cc([N+](=O)[O-])cn1	x	x	0	x
COc1ccc2c3c([nH]c2c1)[C@H](CO)N(C(=O)C1CCCC1)CC31CCN(Cc2nccs2)CC1	x	-3	x	-83*
C[C@@H]1CN([C@@H](C)CO)C(=O)c2c(c3ccccc3n2C)-c2ccccc2CO[C@@H]1CN(C)C(=O)Nc1ccc(-c2ccccc2)cc1	x	-2	x	-88*
Cc1ccc(S(=O)(=O)N(C)C[C@H]2Oc3cc(C#Cc4ccncc4)ccc3S(=O)(=O)N([C@@H](C)CO)C[C@@H]2C)cc1	67	-13	-3	-86*
COc1ccc(CN(C)C[C@@H]2OCCCC[C@H](C)Oc3ccc(NC(=O)Nc4ccc(C(F)(F)F)cc4)cc3C(=O)N([C@@H](C)CO)C[C@@H]2C)cc1	96	x	x	-87*
COc1ccc(-c2ccc3c(c2)[C@@H]2[C@@H](CCN2Cc2ccncc2)[C@@H](CO)N3)cc1	84	2	x	-79
O=C(C[C@@H]1CC[C@H]2[C@@H](COC[C@@H](O)CN2Cc2ccc(Oc3ccccc3)cc2)O1)N1CCN(c2ccccc2)CC1	34	-2	x	-26
COc1ccc([N+](=O)[O-])cc1NC(=O)COc1ccc(C(C)(C)C)cc1Br	x	x	0	x
CCS(=O)(=O)N1CCC2(CC1)CN(S(=O)(=O)c1ccccc1)[C@@H](CO)c1c2c2ccc(OC)cc2n1C	x	0	x	-84*
COC(=O)c1cc(NC(=O)COc2c(C)cc(C)cc2Cl)cc(C(=O)OC)c1	x	x	0	x
Cc1noc(C)c1S(=O)(=O)Nc1ccc2c(c1)C(=O)N([C@@H](C)CO)C[C@@H](C)[C@@H](CN(C)C(=O)Nc1cccc3ccccc13)OCCCC[C@H](C)O2	73	0	x	-87*
Cc1ccc(-c2ccc([C@@H]3[C@H]4CN(C(=O)Nc5cccc(F)c5)CC(=O)N4[C@H]3CO)cc2)cc1	x	-2	x	-13
COC(=O)C[C@H]1C[C@H]2c3cc(N(C)C)ccc3O[C@H]2[C@@H](CO)O1	-38	36*	-11	-1
C[C@@H]1CN([C@@H](C)CO)C(=O)c2cccc(NC(=O)c3nc4ccccc4s3)c2O[C@@H]1CN(C)Cc1ccc(C(=O)Nc2ccccc2N)cc1	93	0	x	-91*
CCC(=O)N1CCC2(CC1)CN(Cc1ccc(Cl)cc1)[C@H](CO)c1[nH]c3cc(OC)ccc3c12	x	-2	x	-88*
O=C(CSC1CC(=O)N(c2ccc(Br)cc2)C1=O)Nc1ccc(Cl)c(Cl)c1 (configuration not stated)	x	x	18	x
Cc1nn(CC(=O)Nc2sc3c(c2C#N)CCCC3)c(C)c1[N+](=O)[O-]	x	x	0	x
COc1cccc(S(=O)(=O)N(C)C[C@@H]2OCc3ccccc3-c3c(n(C)c4ccccc34)C(=O)N([C@@H](C)CO)C[C@@H]2C)c1	79	-4	0	-85*
C[C@@H]1CN([C@@H](C)CO)C(=O)Cc2cc(NC(=O)Nc3ccccc3)ccc2O[C@H]1CN(C)CC1CC1	-21	x	-2	-87*
CCn1c(SCC(=O)Nc2cccc(Cl)c2)nnc1-c1ccco1	x	x	-1	x
C[C@@H]1CN([C@H](C)CO)C(=O)Cc2cc(N(C)C)ccc2O[C@H]1CN(C)Cc1ccc(C(=O)O)cc1	22	2	3	43
COc1ccccc1-c1ccc([C@@H]2[C@H](CO)N3CCCCN(C(=O)CN4CCOCC4)C[C@@H]23)cc1	56	-4	x	-1
SMILES	T cruzi growth	GASC1 inh	IDH1 mut inh	Pf Dd2 growth
C[C@H](CO)N1C[C@H](C)[C@@H](CN(C)C(=O)Nc2ccc(F)cc2)Oc2ccc(NC(=O)Nc3ccc(C(F)(F)F)cc3)cc2CC1=O	10	-1	2	-88*
COc1ccc(-c2ccccc2[C@H]2[C@@H](C#N)N(C(=O)NC(C)C)[C@H]2CO)cc1	x	0	x	-87*
COc1ccc(S(=O)(=O)N(C)C[C@H]2OCCCC[C@H](C)Oc3ccc(NC(=O)NC4CCCCC4)cc3C(=O)N([C@@H](C)CO)C[C@H]2C)cc1	67	-1	0	-81*
COc1ccc(S(=O)(=O)Nc2ccc3c(c2)C(=O)N([C@@H](C)CO)C[C@H](C)[C@@H](CN(C)C(=O)C2CCCCC2)OCCCC[C@@H](C)O3)cc1	-36	17	-1	-92*
COc1ccc(C#Cc2cccc(-c3nc(C(=O)N[C@@H]4CCN(Cc5ccccc5)C4)cc4c3[C@H](CCO)N(S(=O)C(C)(C)C)C4)c2)cc1OC (some centres not stated)	x	x	x	-84*
C/C=C/c1ccc2c(c1)O[C@@H](CN(C)C(=O)Cc1ccncc1)[C@H](C)CN([C@H](C)CO)S2(=O)=O	17	-1	2	-84*
COc1ccc(CN(C)C[C@@H]2Oc3c(NC(=O)c4ccc(-c5nccs5)cc4)cccc3C(=O)N([C@H](C)CO)C[C@H]2C)cc1	16	-1	x	-84*
C[C@H](CO)N1C[C@H](C)[C@H](CN(C)C(=O)Nc2ccc3c(c2)OCO3)OCc2ccccc2-c2c(n(C)c3ccccc23)C1=O	92	2	-2	-85*
COc1ccc2c3c([nH]c2c1)[C@@H](CO)N(C(=O)Nc1ccc(F)cc1)CC31CN(Cc2cc(F)ccc2F)C1	x	4	x	-87*
O=S(=O)(c1ccc(-c2ccccc2)cc1)N1C[C@@H]2N[C@H](C1)C2c1ccc(-c2ccccc2)cc1 (some centres not stated)	x	0	x	-87*!
O=C(CCCCCCC(=O)Nc1ccccc1O)N/N=C/c1ccc([N+](=O)[O-])s1	x	x	0	x
COC(=O)CSc1nc2sc3c(c2c(=O)n1Cc1ccccc1)CCCC3	x	x	0	x
COc1cccc(S(=O)(=O)N(C)C[C@H]2Oc3ncc(C#CC(C)C)cc3C(=O)N([C@H](C)CO)C[C@@H]2C)c1	65	0	-1	-72
CCS(=O)(=O)N1CC2(CN(Cc3ccccc3F)[C@H](CO)c3[nH]c4cc(OC)ccc4c32)C1	x	-2	x	-82*
CCOC(=O)c1c(NC(=S)N(C)Cc2c(C)nn(C)c2C)sc2c1CCCCCC2	x	x	-1	x
C[C@@H]1CN([C@H](C)CO)S(=O)(=O)c2ccc(C#Cc3ccccc3)cc2O[C@@H]1CN(C)S(C)(=O)=O	69	-4	-1	-40
COc1ccc(CN(C)C[C@H]2OCCCC[C@@H](C)Oc3ccc(NC(=O)Nc4ccc(C(F)(F)F)cc4)cc3C(=O)N([C@H](C)CO)C[C@H]2C)cc1	101	x	x	-67
C[C@H]1CCCCO[C@H](CN(C)Cc2ccc(C(F)(F)F)cc2)[C@@H](C)CN([C@@H](C)CO)C(=O)c2cc(NC(=O)Nc3ccc4c(c3)OCO4)ccc2O1	74	1	x	-30
CCn1c2ccccc2n2c(SCC(=O)Nc3ccc(C)cc3)nnc12	x	x	0	x
O=C(NC[C@@H]1CC[C@@H]2[C@@H](CN2C(=O)NC2CCCC2)O1)c1ccc2c(c1)OCO2	x	x	x	19
COc1cccc(NC(=O)N(C)C[C@H]2OCc3ccccc3-c3c(n(C)c4ccccc34)C(=O)N([C@@H](C)CO)C[C@@H]2C)c1	20	-1	x	-85*
